Test results reported in ChEMBL document CHEMBL3272173, “Synthesis and biological activity of peptide antagonists of luliberin (luteinizing hormone-releasing hormone)” (J Med Chem, 1979).
Several values for one entry are separate records, joined by “and”; a condition that tells them apart may be missing. Equal values may be shown once. Values belong to the compound of their own block, whether it stands above or below them.

Tests used:
[1] = target: T1, Gonadotropin-releasing hormone receptor (Rattus norvegicus) (UniProt P30969); assay: In vitro antagonist activity at GNRHR in CD rat anterior pituitary gland assessed as inhibition of LH-RH-stimulated LH release at compound to LH-RH molar ratio of 500 after 4 hrs by radioimmunoassay; settings: concentration not given here
T1 sequence (whole entry): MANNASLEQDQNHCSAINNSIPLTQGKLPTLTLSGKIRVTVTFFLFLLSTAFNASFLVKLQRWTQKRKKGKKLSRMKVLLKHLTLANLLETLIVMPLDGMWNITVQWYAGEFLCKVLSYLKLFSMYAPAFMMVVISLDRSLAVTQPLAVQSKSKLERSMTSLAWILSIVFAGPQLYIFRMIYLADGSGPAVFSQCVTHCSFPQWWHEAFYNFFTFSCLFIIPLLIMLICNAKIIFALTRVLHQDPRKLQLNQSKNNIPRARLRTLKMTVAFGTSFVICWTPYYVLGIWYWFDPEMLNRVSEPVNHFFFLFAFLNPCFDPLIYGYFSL
How it was run: (§1)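 Anterior pituitaries from diestrus CD rats (200-250 g) were dissociated enzymatically (collagenase, hyaluronidase, then Viokase). Cells were cultured 4 days at 1.67 × 10^5 cells/mL in DME with 10% horse serum and 2.5% fetal calf serum, then washed serum-free. Duplicate cultures received LH-RH (2-5 × 10^-10 M) with a single analogue concentration in serum-free DME for 4 h at 37 °C. LH in the medium was measured by RIA and reported as % inhibition of LH-RH-stimulated release.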

[2] = target: T1, Gonadotropin-releasing hormone receptor (Rattus norvegicus); assay: In vitro antagonist activity at GNRHR in CD rat anterior pituitary gland assessed as ratio of molar concentration of compound to LH-RH for inhibition of LH-RH-stimulated LH release after 4 hrs by radioimmunoassay
How it was run: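 Monolayers were cultured 4 days from dissociated anterior pituitary cells of diestrus CD rats. They were exposed in duplicate to LH-RH (2-5 × 10^-10 M) plus multiple analogue concentrations in serum-free DME for 4 h at 37 °C. LH in the medium was measured by radioimmunoassay. The ED50 molar ratio is the analogue:LH-RH molar ratio giving 50% inhibition of LH-RH-stimulated LH release.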

Rattus norvegicus [3] = assay: Antiovulatory activity in CD rat assessed as blockade of ovulation at 0.3 mg, sc administered as six doses at 1200, 1230, 1300, 1350, 1400 and 1450 hrs during proestrus stage measured during estrus stage by dissecting microscopic analysis; type: functional
How it was run: (§2)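 Cycling Charles River CD rats were given six subcutaneous injections of analogue in 0.1 mL propylene glycol on the afternoon of proestrus, and controls received vehicle alone. Rats were killed the next morning (estrus). Ovulating animals were scored and ova in the oviducts were counted under a dissecting microscope.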

Rattus norvegicus [4] = assay: Antiovulatory activity in sc dosed CD rat assessed as blockade of ovulation administered as six doses at 1200, 1230, 1300, 1350, 1400 and 1450 hrs during proestrus stage measured during estrus stage by dissecting microscopic analysis; type: functional; how it was run: as §2
[5] = target: T1, Gonadotropin-releasing hormone receptor (Rattus norvegicus); assay: In vitro antagonist activity at GNRHR in CD rat anterior pituitary gland assessed as inhibition of LH-RH-stimulated LH release at compound to LH-RH molar ratio of 100 after 4 hrs by radioimmunoassay; settings: concentration not given here; how it was run: as §1
[6] = target: T1, Gonadotropin-releasing hormone receptor (Rattus norvegicus); assay: In vitro antagonist activity at GNRHR in CD rat anterior pituitary gland assessed as inhibition of LH-RH-stimulated LH release at compound to LH-RH molar ratio of 40 after 4 hrs by radioimmunoassay; settings: concentration not given here; how it was run: as §1
[7] = target: T1, Gonadotropin-releasing hormone receptor (Rattus norvegicus); assay: In vitro antagonist activity at GNRHR in CD rat anterior pituitary gland assessed as inhibition of LH-RH-stimulated LH release at compound to LH-RH molar ratio of 20 after 4 hrs by radioimmunoassay; settings: concentration not given here; how it was run: as §1
[8] = target: T1, Gonadotropin-releasing hormone receptor (Rattus norvegicus); assay: In vitro antagonist activity at GNRHR in CD rat anterior pituitary gland assessed as inhibition of LH-RH-stimulated LH release at compound to LH-RH molar ratio of 1.7 after 4 hrs by radioimmunoassay; settings: concentration not given here; how it was run: as §1
[9] = target: T1, Gonadotropin-releasing hormone receptor (Rattus norvegicus); assay: In vitro antagonist activity at GNRHR in CD rat anterior pituitary gland assessed as inhibition of LH-RH-stimulated LH release at compound to LH-RH molar ratio of 28 after 4 hrs by radioimmunoassay; settings: concentration not given here; how it was run: as §1
[10] = target: T1, Gonadotropin-releasing hormone receptor (Rattus norvegicus); assay: In vitro antagonist activity at GNRHR in CD rat anterior pituitary gland assessed as inhibition of LH-RH-stimulated LH release at compound to LH-RH molar ratio of 5 after 4 hrs by radioimmunoassay; settings: concentration not given here; how it was run: as §1
Rattus norvegicus [11] = assay: Antiovulatory activity in CD rat assessed as blockade of ovulation at 10 mg, sc administered as six doses at 1200, 1230, 1300, 1350, 1400 and 1450 hrs during proestrus stage measured during estrus stage by dissecting microscopic analysis; type: functional; how it was run: as §2
Rattus norvegicus [12] = assay: Antiovulatory activity in CD rat assessed as blockade of ovulation at 0.1 mg, sc administered as six doses at 1200, 1230, 1300, 1350, 1400 and 1450 hrs during proestrus stage measured during estrus stage by dissecting microscopic analysis; type: functional; how it was run: as §2
[13] = Solubility of the compound in water; type: physicochemical
[14] = Solubility of the compound in 0.9% sodium chloride; type: physicochemical

inhibition [5]: 70% | inhibition [6]: 70% | ED50 [2]: 12.8 molar ratio and 7.7 molar ratio
SMILES: CCNC(=O)[C@@H]1CCCN1C(=O)[C@H](CCCNC(=N)N)NC(=O)[C@H](CC(C)C)NC(=O)[C@@H](Cc1ccccc1)NC(=O)[C@H](Cc1ccc(O)cc1)NC(=O)[C@H](CO)NC(=O)[C@H](Cc1c[nH]c2ccccc12)NC(=O)[C@H](CCC(N)=O)NC(=O)OCc1ccccc1

inhibition [9]: 82% | inhibition [10]: 77%
SMILES: CCNC(=O)[C@@H]1CCCN1C(=O)[C@H](CCCNC(=N)N)NC(=O)[C@H](CC(C)C)NC(=O)[C@H](NC(=O)[C@H](Cc1ccc(O)cc1)NC(=O)[C@H](CO)NC(=O)[C@H](Cc1c[nH]c2ccccc12)NC(=O)[C@H](CCC(N)=O)NC(=O)OCc1ccccc1)[C@@H](O)c1ccccc1

The next lines start with the compound.

SMILES: CC(C)C[C@H](NC(=O)[C@@H](Cc1ccccc1)NC(=O)[C@H](Cc1ccc(O)cc1)NC(=O)[C@H](CO)NC(=O)[C@H](Cc1c[nH]c2ccccc12)NC(=O)[C@@H](Cc1ccccc1)NC(=O)[C@@H]1CCC(=O)N1)C(=O)N[C@@H](CCCNC(=N)N)C(=O)N1CCC[C@H]1C(=O)NCC(N)=O.Cl
inhibition [1]: 98% | ED50 [2]: 76 molar ratio | inhibition (INH) (Rattus norvegicus [3]): 100% | ED50 (Rattus norvegicus [4]): 0.1 mg

SMILES: CC(C)C[C@H](NC(=O)[C@@H](Cc1c[nH]c2ccccc12)NC(=O)[C@H](Cc1ccc(O)cc1)NC(=O)[C@H](CO)NC(=O)[C@H](Cc1c[nH]c2ccccc12)NC(=O)[C@H](COCc1ccccc1)NC(=O)OC(C)(C)C)C(=O)N[C@@H](CCCNC(=N)N)C(=O)N1CCC[C@H]1C(=O)NCC(N)=O
inhibition [7]: 71% | inhibition [8]: 64% | ED50 [2]: 1.3 molar ratio and 2 molar ratio

SMILES: CCNC(=O)[C@@H]1CCCN1C(=O)[C@H](CCCNC(=N)N)NC(=O)[C@H](CC(C)C)NC(=O)[C@@H](Cc1ccccc1)NC(=O)[C@H](Cc1ccc(O)cc1)NC(=O)[C@H](CO)NC(=O)[C@H](Cc1c[nH]c2ccccc12)NC(=O)[C@H](CCC(N)=O)NC(=O)OCc1ccccc1.Cl
inhibition (INH) (Rattus norvegicus [11]): 0% | ED50 (Rattus norvegicus [4]): >10 mg

SMILES: CC(=O)O.CC(C)C[C@H](NC(=O)[C@@H](Cc1c[nH]c2ccccc12)NC(=O)[C@H](Cc1ccc(O)cc1)NC(=O)[C@H](CO)NC(=O)[C@H](Cc1c[nH]c2ccccc12)NC(=O)[C@H](COCc1ccccc1)NC(=O)OC(C)(C)C)C(=O)N[C@@H](CCCNC(=N)N)C(=O)N1CCC[C@H]1C(=O)NCC(N)=O
inhibition (INH) (Rattus norvegicus [12]): 100% | ED50 (Rattus norvegicus [4]): 0.05 mg | solubility [13]: 3000 µg/mL | solubility [14]: 16 µg/mL
